Only some compounds are listed: those with a hit (about 2.7% of all), similar ones and a draw of the others.
p97 ATPase inh – inhibitors of human p97 ATPase, primary screen, biochemical; recombinant p97 ATPase, Kinase-Glo ATP luminescence, 3 h; inhibition, % at 8 µM; 220,000 compounds, 0.42% hits; in the data active = inhibition above about 15%
L929 necroptosis – inhibitors of zVAD-triggered necroptosis, primary screen, L929 cells. L929 zVAD necroptosis rescue, ATP luminescence, 24 h; with zVAD 60 µM. viability rescue, % at 10 µM. 220,000 compounds, 0.38% hits;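 active = activation, scaled between plate controls, above about 75%, limit read from the data; inactive = activation under that limit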
Wee1 degr inh – Wee1 degradation inhibitors, primary screen, cell-based, HeLa, Wee1K328M-luciferase, luminescence; Wee1-like protein kinase (Homo sapiens), P30291; HeLa Luc-Wee1K328M stability; 100% = proteasome inhibitor MG132 effect; reporter increase, % at 5 µM; 220,000 compounds, 1.2% hits;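 active = activation above the mean of all tested compounds plus 3 SD, set per screening run, cut at about 8.8% in these data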;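 note: cells exposed to compound for 20 h before luminescence read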
RBBP9 inhibitor – human RBBP9 inhibitors, primary screen, biochemical, fluorescence polarization, FP-Rh probe, HTS; recombinant RBBP9; 220,000 compounds, 0.2% hits; AID 1515, 2009; Serine hydrolase RBBP9 (Homo sapiens), O75884; inhibition, % at 7.94 µM;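 active = inhibition above the campaign mean of all tested compounds plus 3 SD, cut at about 14% in these data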
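Test system: recombinant human RBBP9; Timing: 30 min then 45 min, 25 °C; Detection: fluorescence polarization; Control set: RBBP9 with DMSO as uninhibited control, no-protein wells as full inhibition; Compound dosing: one concentration, 7.94 µM nominal, 0.794% DMSO; Probe or stimulus: FP-Rh activity-based probe, 375 nM before mixing.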
TNF necrop inh – inhibitors of TNF-alpha triggered necroptosis, primary screen, cell-based, Jurkat FADD-/-, single concentration. Jurkat FADD-/- TNF necroptosis rescue, ATP luminescence, 24 h; 0 = TNF only, 100 = no-TNF cells. activation (protection from cell death), % at 10 µM. 220,000 compounds, 0.068% hits. AID 463075, 2010;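 active = activation, meaning protection from cell death, of at least 50% relative to plate controls; inactive = activation below 50%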;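 note: necroptosis triggered by 40 ng/mL TNF-alpha added together with compound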
PfM18AAP inh-1 – PfM18AAP inhibitors, malaria aminopeptidase, primary screen, biochemical, QFRET, recombinant enzyme; 290,000 compounds, 1.2% hits; H-Glu-NHMec fluorogenic cleavage; M18 aspartyl aminopeptidase (Plasmodium falciparum 3D7); AID 1822, 2009; inhibition, % at 7.35 µM;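 active = inhibition above the campaign mean inhibition over all tested compounds plus 3 SD, cut at about 28% in these data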
PfM18AAP inh-2 – PfM18AAP inhibitors, malaria aminopeptidase, confirmation, biochemical, QFRET, recombinant enzyme, triplicate. shares compounds with PfM18AAP inh-1. H-Glu-NHMec fluorogenic cleavage. inhibition, % at 7.35 µM. 2,400 compounds, 28% hits. AID 2170, 2009;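 active = mean inhibition over replicate wells above the hit cutoff set for the earlier primary screen, cut at about 29% in these data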
CTSL1 confirm – cathepsin L1 inhibitors, retest, confirmation, counter-screen for PFM18AAP inhibitor project, biochemical, QFRET, triplicate. shares compounds with PfM18AAP inh-1. purified cathepsin L1, Z-Leu-Arg-MCA fluorescence. inhibition, % at 5.96 µM. 2,400 tested, under 10 active;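 active = average inhibition across replicates above the hit cutoff set in the earlier primary screen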
Hits are given with their value; – = inactive; · = no result given.

SMILES | p97 ATPase inh | L929 necroptosis | Wee1 degr inh | RBBP9 inhibitor | TNF necrop inh | PfM18AAP inh-1 | PfM18AAP inh-2 | CTSL1 confirm
O=C1C2CC(O)CN2C(=S)N1Cc1ccccc1 (centres undefined) | – | – | – | – | – | – | · | ·
COc1ccc(OC)c(CCNC(=O)c2ccc(NC3=NC4CS(=O)(=O)CC4S3)cc2)c1 (centres undefined) | · | · | · | · | · | – | · | ·
CCOC(=O)/C(=C\C=C1/Sc2ccccc2N1CC)C(C)=O | – | – | – | – | – | 45 | – | –
O=[N+]([O-])c1ccccc1/C=C/C=N/n1c(-c2ccco2)n[nH]c1=S | – | – | – | – | – | 32.3 | – | –
Cc1cccc(Nc2nc(-c3ccc(F)cc3)cs2)n1 | · | · | · | · | · | – | · | ·
CCCc1[nH]nc2c1C1(CCN(C(=O)OCc3ccccc3)CC1)C(C#N)=C(N)O2 | – | – | – | – | – | – | · | ·
CCSc1nnc(N2C(=O)c3ccc(C(=O)c4ccc(C(=O)O)cc4)cc3C2=O)s1 | · | · | · | · | · | – | · | ·
N#Cc1ccc(C(=O)CSc2n[nH]c(=O)n2Cc2ccco2)cc1 | – | – | – | – | – | – | · | ·
NNc1nc2ccc(F)cc2s1 | – | – | – | – | – | 37.4 | 29.3 | –
CCNC(=S)N/N=C(\C)c1cccc([N+](=O)[O-])c1 | – | – | – | – | – | – | · | ·
N#CCc1ccc(NC(=O)Nc2cccc(Cl)c2)cc1 | – | – | – | – | – | – | · | ·
COc1ccc(-c2cc(C(F)(F)F)n3ncc(C(=O)N4CCCCC4c4cccnc4)c3n2)cc1 (centres undefined) | – | – | – | – | – | – | · | ·
C=CCn1c(SCC(=O)c2ccc(CNC(C)=O)o2)nc2scc(C3CC3)c2c1=O | – | – | – | – | – | – | · | ·
O=C(CN1C(=O)c2ccccc2S1(=O)=O)c1ccc(O)c(O)c1 | – | – | – | – | – | 47 | 35 | –
O=C(Nc1ccccc1N1CCCCC1)c1ccc(-c2cccc(Cl)c2)o1 | – | – | – | – | – | – | · | ·
O=C(CCC(=O)c1ccc(F)cc1)NC1CCCN(Cc2ccccc2F)C1 (centres undefined) | · | · | · | · | · | – | · | ·
Nn1cnnc1N/N=C/c1ccc(Cl)c([N+](=O)[O-])c1 | – | – | – | – | – | 57 | – | –
CC(C(=O)Nc1cccc(S(=O)(=O)N2CCOCC2)c1)N1CCN(C)CC1 (centres undefined) | · | · | · | · | · | – | · | ·
O=C(CCN1CCOCC1)NC1CCCN(Cc2ccccc2F)C1 (centres undefined) | · | · | · | · | · | – | · | ·
CCN(CC)c1ccc(NC(=O)CCCOc2cccc(C)c2)cc1 | – | – | – | – | – | – | · | ·
O=C(Cc1ccc(Cl)cc1)NNC(=S)NC(=O)c1cccnc1 | – | – | – | – | – | 50 | – | –
O=C(O)c1ccc(NNC(=S)Nc2cc(C(F)(F)F)ccc2Cl)cc1 | · | · | · | · | · | 35 | – | –
CCOC(=O)c1c(C2COc3ccccc3O2)csc1N (centres undefined) | – | – | – | – | – | 59.7 | – | –
NNc1nc(-c2ccccc2)c2cc(Cl)ccc2n1 | – | – | – | – | – | – | · | ·
CC1(C)Cc2c(c(N3CCOCC3)nc3sc(C(=O)Nc4cccc(Cl)c4)c(N)c23)CO1 | · | · | · | · | · | 41 | – | –
N#C/C(=C\c1ccc(-c2ccccc2)o1)C(=O)Nn1cnnc1 | – | – | – | – | – | 63.3 | 54.3 | –
COc1ccc(C2C(C(C)=O)=C(C)N=c3s/c(=C\c4ccco4)c(=O)n32)c(OC)c1 (centres undefined) | – | – | – | – | – | 37.0 | – | –
Oc1cccc(/C=N/Nc2cc(N3CCOCC3)nc(N3CCOCC3)n2)c1 | – | – | – | – | – | – | · | ·

Source: PubChem BioAssay (several laboratories)
